The values below come from ChEMBL document CHEMBL2151038, “Synthesis, characterization and biological evaluation of some novel 2,4-thiazolidinediones as potential cytotoxic, antimicrobial and antihyperglycemic agents” (Bioorg Med Chem Lett, 2012).

Series [1] relates to Artemia salina. Put plainly: Cytotoxicity in brine shrimps larvae assessed as mortality after 24 hrs. The series is classed as functional. To be noted: read-out: ED50 (the source's name). The method in brief:
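Artemia salina nauplii hatched 38 h under constant aeration in sterile brine (sea salt 38 g/L, pH 8.5 with 1 N NaOH). Ten nauplii per vial were exposed to a range of compound concentrations at 37 °C for 24 h under incandescent light, alongside vehicle-treated controls. Survivors were counted, % lethality was taken from mean survivors versus control, and ED50 came from probit analysis.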

For series [2], the system named is Rattus norvegicus. Put plainly: Antihyperglycemic activity in po dosed streptozotocin-induced type 2 diabetic Wistar albino rat assessed as reduction in plasma glucose level by glucometer. It is filed as functional, organism-based. The method in brief:
(§1)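 Wistar albino rats of either sex, 150–200 g, fasted 16 h. Diabetes induced by nicotinamide 150 mg/kg, then STZ 65 mg/kg in citrate buffer pH 4.5. Glucose confirmed after 48 h. Groups of six. Oral dosing as 0.25% sodium CMC suspension at 10, 30 or 50 mg/kg. Rosiglitazone was the reference. Retro-orbital plasma glucose measured by glucometer before dosing and at 1, 2, 4, 6, 8, 12 and 24 h. Results as mean ± SEM, compared by ANOVA, t-test and Dunnett's test.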

For series [3], the system named is Bacillus subtilis. Put plainly: Antibacterial activity against Bacillus subtilis NCIM 2063 after 24 hrs by NCCLS agar well diffusion method. The series is classed as functional. To be noted: NCIM 2063, 24 h. The method in brief: (§2)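 Nutrient agar seeded with 0.1 mL bacterial suspension (10⁵ CFU/mL in 0.85% saline). 6 mm wells filled with 0.1 mL compound. Plates in triplicate, 37 ± 0.5 °C for 24 h. MIC = lowest concentration giving complete growth inhibition.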
On the technique in general: In agar diffusion tests the substance spreads into inoculated agar from a disc or well.

Series [4] concerns Bacillus pumilus. Put plainly: Antibacterial activity against Bacillus pumilus NCIM 2327 after 24 hrs by NCCLS agar well diffusion method. To be noted: NCIM 2327, 24 h. It is filed as functional. Summed up:
as §2

Series [5] concerns Staphylococcus aureus. As to the kind of experiment: Antibacterial activity against Staphylococcus aureus NCIM 2079 after 24 hrs by NCCLS agar well diffusion method. The series is classed as functional. Particulars: NCIM 2079, 24 h. The method in brief: as §2
Series [6] concerns Micrococcus luteus. As to the kind of experiment: Antibacterial activity against Micrococcus luteus NCIM 2155 after 24 hrs by NCCLS agar well diffusion method. It is filed as functional. Particulars: NCIM 2155, 24 h. The method in brief: as §2
For series [7], the system named is Pseudomonas aeruginosa. Put plainly: Antibacterial activity against Pseudomonas aeruginosa NCIM 2036 after 24 hrs by NCCLS agar well diffusion method. The series is classed as functional. To be noted: NCIM 2036, 24 h. The method in brief: as §2
Series [8] has as its system Klebsiella pneumoniae. Put plainly: Antibacterial activity against Klebsiella pneumoniae NCIM 5082 after 24 hrs by NCCLS agar well diffusion method. It is filed as functional. Particulars: NCIM 5082, 24 h. The method in brief:
as §2

Series [9] deals with Escherichia coli. As to the kind of experiment: Antibacterial activity against Escherichia coli NCIM 2065 after 24 hrs by NCCLS agar well diffusion method. The series is classed as functional. To be noted: NCIM 2065, 24 h. Summed up: as §2
For series [10], the system named is Proteus vulgaris. Put plainly: Antibacterial activity against Proteus vulgaris NCIM 2813 after 24 hrs by NCCLS agar well diffusion method. Particulars: NCIM 2813, 24 h. It is filed as functional. The method in brief: as §2
Series [11] deals with Candida albicans. As to the kind of experiment: Antifungal activity against Candida albicans NCIM 3102 after 48 hrs by NCCLS agar well diffusion method. The series is classed as functional. To be noted: NCIM 3102, 48 h. Summed up:
(§3)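 Spore suspensions in sterile distilled water adjusted to 10⁶ CFU/mL, 0.1 mL spread on potato-dextrose agar. 6 mm wells received 0.1 mL compound in 1% DMSO (final 16–512 µg/mL). Controls: 1% DMSO and ketoconazole (16 µg/mL). Triplicate plates, 48 h at 28 ± 0.2 °C. MIC = lowest concentration completely inhibiting growth.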

In series [12] the test system is Aspergillus niger. Put plainly: Antifungal activity against Aspergillus niger NCIM 548 after 48 hrs by NCCLS agar well diffusion method. The series is classed as functional. Particulars: NCIM 548, 48 h. Summed up: as §3
In series [13] the test system is Aspergillus oryzae. Put plainly: Antifungal activity against Aspergillus oryzae NCIM 643 after 48 hrs by NCCLS agar well diffusion method. The series is classed as functional. Particulars: NCIM 643, 48 h. The method in brief: as §3
For series [14], the system named is Penicillium chrysogenum. Put plainly: Antifungal activity against Penicillium chrysogenum NCIM 738 after 48 hrs by NCCLS agar well diffusion method. To be noted: NCIM 738, 48 h. It is filed as functional. The method in brief: as §3
Series [15] can be described thus: Toxicity in mouse assessed as changes in vital functions. It is filed as organism-based. Particulars: in vivo.
Series [16] has as its system Rattus norvegicus. Put plainly: Antihyperglycemic activity in streptozotocin-induced type 2 diabetic Wistar albino rat assessed as reduction in plasma glucose level at 10 mg/kg, po by glucometer. It is filed as functional. The method in brief: as §1
In series [17] the test system is Rattus norvegicus. Put plainly: Antihyperglycemic activity in streptozotocin-induced type 2 diabetic Wistar albino rat assessed as reduction in plasma glucose level at 30 mg/kg, po by glucometer. It is filed as functional. The method in brief: as §1
In series [18] the test system is Rattus norvegicus. As to the kind of experiment: Antihyperglycemic activity in streptozotocin-induced type 2 diabetic Wistar albino rat assessed as reduction in plasma glucose level at 50 mg/kg, po by glucometer. The series is classed as functional. Summed up: as §1

Converted amounts (≈) assume the structure as drawn.

In general, MIC refers to the smallest concentration in the dilution series that meets the test's criterion for growth inhibition. Read a low MIC as inhibition by little substance. As to `O=C1NC(=O)/C(=C/c2ccc(/C=C/C(=O)c3ccc([N+](=O)[O-])cc3)cc2)S1`, the EC50 in series [1] is 49.3 µg/mL (≈ 130 µM). The Activity result is “Dose-dependent effect” in series [2], 13.63 mg/dL in series [16], 16.74 mg/dL in series [17] and 22.73 mg/dL in series [18]. For the same compound, the MIC in series [3] stood at 256 µg/mL (≈ 673 µM); in series [4], 512 µg/mL (≈ 1350 µM); in [5], 512 µg/mL (≈ 1350 µM); in series [6], 512 µg/mL (≈ 1350 µM); in [7], 256 µg/mL (≈ 673 µM); in series [8], 512 µg/mL (≈ 1350 µM). Besides, the MIC came to 512 µg/mL (≈ 1350 µM) in series [9]; 512 µg/mL (≈ 1350 µM) in [10]; 256 µg/mL (≈ 673 µM) in [11]; 512 µg/mL (≈ 1350 µM) in [12]; 512 µg/mL (≈ 1350 µM) in series [13]; 256 µg/mL (≈ 673 µM) in series [14]. Moreover, the MTD in [15] was found to be 2000 mg/kg.

As to `O=C1NC(=O)/C(=C/c2ccc(/C=C/C(=O)c3ccc4ccccc4c3)cc2)S1`, the EC50 in series [1] was 48.1 µg/mL (≈ 125 µM). Besides, the Activity result is “Dose-dependent effect” in series [2], 23.75 mg/dL in [16], 31.84 mg/dL in series [17] and 36.93 mg/dL in series [18]. Besides, the MIC in [3], in [4], in [5], in series [6], in series [7] and in series [8] was 512 µg/mL (≈ 1330 µM) in each case. The MIC in series [9], in [10], in [11], in series [12], in [13] and in [14] was 512 µg/mL (≈ 1330 µM) in each case. Further, the MTD in series [15] is 2000 mg/kg.

`O=C1NC(=O)/C(=C/c2ccc(/C=C/C(=O)c3ccc(O)cc3O)cc2)S1`: the EC50 in [1] was 49.2 µg/mL (≈ 134 µM). In addition, the Activity result is “Dose-dependent effect” in [2], 26.86 mg/dL in [16], 33.72 mg/dL in [17] and 41.67 mg/dL in [18]. For the same compound, the MIC in series [3] is 256 µg/mL (≈ 697 µM); in [4], 256 µg/mL (≈ 697 µM); in series [5] it was 256 µg/mL (≈ 697 µM); in series [6] it was 512 µg/mL (≈ 1390 µM); in series [7], 256 µg/mL (≈ 697 µM); in series [8] it was 256 µg/mL (≈ 697 µM). The MIC in series [9], in [10], in series [11], in series [12], in [13] and in series [14] was 256 µg/mL (≈ 697 µM) each time. The MTD in series [15] came out at 2000 mg/kg.

Consider `COc1cccc(C(=O)/C=C/c2ccc(/C=C3\SC(=O)NC3=O)cc2)c1`, for which the EC50 in [1] was determined as 18.7 µg/mL (≈ 51.2 µM). The Activity entry is “Dose-dependent effect” in series [2], 16.41 mg/dL in [16], 28.73 mg/dL in [17] and 34.61 mg/dL in [18]. The MIC was determined as 128 µg/mL (≈ 350 µM) in series [3]; 128 µg/mL (≈ 350 µM) in [4]; 128 µg/mL (≈ 350 µM) in series [5]; 256 µg/mL (≈ 701 µM) in series [6]; 128 µg/mL (≈ 350 µM) in series [7]; 128 µg/mL (≈ 350 µM) in series [8]. Also, the minimum inhibitory concentration (MIC) in [9] stood at 128 µg/mL (≈ 350 µM); in [10], 256 µg/mL (≈ 701 µM); in [11] it was 128 µg/mL (≈ 350 µM); in series [12] it was 64 µg/mL (≈ 175 µM); in series [13], 256 µg/mL (≈ 701 µM); in series [14], 256 µg/mL (≈ 701 µM). The MTD in series [15] turned out to be 2000 mg/kg.

On to `O=C1NC(=O)/C(=C/c2ccc(/C=C/C(=O)c3cccc(F)c3)cc2)S1`, for which the EC50 in series [1] amounted to 9.28 µg/mL (≈ 26.3 µM). The Activity result was “Dose-dependent effect” in series [2], 12.08 mg/dL in [16], 16.87 mg/dL in [17] and 20.66 mg/dL in series [18]. The MIC came to 32 µg/mL (≈ 90.6 µM) in series [3]; 32 µg/mL (≈ 90.6 µM) in series [4]; 32 µg/mL (≈ 90.6 µM) in series [5]; 64 µg/mL (≈ 181 µM) in [6]; 32 µg/mL (≈ 90.6 µM) in series [7]; 32 µg/mL (≈ 90.6 µM) in series [8]. Moreover, the MIC was 32 µg/mL (≈ 90.6 µM) in [9]; 64 µg/mL (≈ 181 µM) in series [10]; 64 µg/mL (≈ 181 µM) in series [11]; 64 µg/mL (≈ 181 µM) in series [12]; 64 µg/mL (≈ 181 µM) in series [13]; 64 µg/mL (≈ 181 µM) in series [14]. For the same compound, the MTD in series [15] stood at 2000 mg/kg.
